# Test results reported in ChEMBL document CHEMBL1144306, “1-Hydroxyalkyl-3-phenylthioureas as novel HDL-elevating agents” (2005).
# Key:
# Type in all cases: functional
# Rattus norvegicus [1] = test: Effect on level of high density lipoprotein cholesterol (relative to untreated control) in cholesterol fed-male rats at 80 mg/kg/day
# How it was run: (§1)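 Male Sprague–Dawley rats (groups of six) fed a cholic acid- and cholesterol-supplemented diet; compound mixed into the diet, given ad libitum for eight days. Lipoproteins were separated by ultracentrifugation, and cholesterol was measured by an enzymatic colorimetric method. Results are % change versus untreated controls, with significance at p < 0.05.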
# Rattus norvegicus [2] = test: Effect on level of total cholesterol (relative to untreated control) in cholesterol fed-male rats at 80 mg/kg/day; how it was run: as §1
# Rattus norvegicus [3] = test: Effect on change in body weight gain (relative to untreated control) in cholesterol fed-male rats at 80 mg/kg/day
# How it was run: (§2)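 Male Sprague–Dawley rats, six per group, on a cholic acid- and cholesterol-supplemented diet. Compounds were mixed into the diet and given ad libitum for eight days. Change in body weight gain is expressed as a percentage of untreated controls. Significance was set at p < 0.05 versus untreated controls.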
# Rattus norvegicus [4] = test: Effect on level of apolipoprotein (Apo) AI (relative to untreated control) in cholesterol fed-male rats at 80 mg/kg/day
# How it was run: (§3)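 Six male Sprague–Dawley rats per group, fed a cholic acid/cholesterol-supplemented diet, received compound in the diet ad libitum for eight days. Serum Apo A–I was measured by SDS-PAGE or by rat competition ELISA and reported as % change versus untreated controls (p < 0.05). Gemfibrozil was the internal positive control in each study.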
# Rattus norvegicus [5] = test: Effect on level of triglyceride in (relative to untreated control) in cholesterol fed-male rats at 80 mg/kg/day
# How it was run: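 Compound given in diet ad libitum for eight days to groups of six male Sprague–Dawley rats on a cholic acid and cholesterol-supplemented diet. Serum triglycerides expressed as % change relative to untreated controls, with significance at p < 0.05. Gemfibrozil served as internal positive control within each study.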
# Rattus norvegicus [6] = test: Effect on level of high density lipoprotein cholesterol (relative to untreated control) in cholesterol fed-male rats at 60 mg/kg/day
# How it was run: (§4)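 Cholic acid/cholesterol-fed male Sprague–Dawley rats (n = 6 per group) were dosed via diet ad libitum for eight days. Lipoproteins were separated by ultracentrifugation and HDL cholesterol was quantified by an enzymatic colorimetric method. Values are % change relative to untreated controls, with significance at p < 0.05. Gemfibrozil was the internal positive control.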
# Rattus norvegicus [7] = test: Effect on change in body weight gain (relative to untreated control) in cholesterol fed-male rats at 60 mg/kg/day; how it was run: as §2
# Rattus norvegicus [8] = test: Effect on level of triglyceride in (relative to untreated control) in cholesterol fed-male rats at 60 mg/kg/day
# How it was run: (§5)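 Serum triglycerides were measured in groups of six male Sprague–Dawley rats on a cholic acid/cholesterol-supplemented diet. Compound was dosed in the diet, ad libitum, for eight days. Results are % change relative to untreated controls, with significance at p < 0.05.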
# Rattus norvegicus [9] = test: Effect on level of apolipoprotein (Apo) AI (relative to untreated control) in cholesterol fed-male rats at 60 mg/kg/day; how it was run: as §3
# Rattus norvegicus [10] = test: Effect on level of total cholesterol (relative to untreated control) in cholesterol fed-male rats at 60 mg/kg/day; how it was run: as §1
# Rattus norvegicus [11] = test: Effect on level of high density lipoprotein cholesterol (relative to untreated control) in cholesterol fed-male rats at 50 mg/kg/day; how it was run: as §4
# Rattus norvegicus [12] = test: Effect on change in body weight gain (relative to untreated control) in cholesterol fed-male rats at 50 mg/kg/day; how it was run: as §2
# Rattus norvegicus [13] = test: Effect on level of total cholesterol (relative to untreated control) in cholesterol fed-male rats at 50 mg/kg/day; how it was run: as §1
# Rattus norvegicus [14] = test: Effect on level of apolipoprotein (Apo) AI (relative to untreated control) in cholesterol fed-male rats at 50 mg/kg/day; how it was run: as §3
# Rattus norvegicus [15] = test: Effect on level of triglyceride in (relative to untreated control) in cholesterol fed-male rats at 50 mg/kg/day; how it was run: as §5
# Rattus norvegicus [16] = test: Effect on level of high density lipoprotein cholesterol (relative to untreated control) in cholesterol fed-male rats at 74 mg/kg/day; how it was run: as §1
# Rattus norvegicus [17] = test: Effect on change in body weight gain (relative to untreated control) in cholesterol fed-male rats at 74 mg/kg/day; how it was run: as §2
# Rattus norvegicus [18] = test: Effect on level of total cholesterol (relative to untreated control) in cholesterol fed-male rats at 74 mg/kg/day; how it was run: as §1
# Rattus norvegicus [19] = test: Effect on level of triglyceride in (relative to untreated control) in cholesterol fed-male rats at 74 mg/kg/day; how it was run: as §5
# Rattus norvegicus [20] = test: Effect on level of apolipoprotein (Apo) AI (relative to untreated control) in cholesterol fed-male rats at 74 mg/kg/day; how it was run: as §3
# Rattus norvegicus [21] = test: Effect on level of high density lipoprotein cholesterol (relative to untreated control) in cholesterol fed-male rats at 68 mg/kg/day; how it was run: as §1
# Rattus norvegicus [22] = test: Effect on level of total cholesterol (relative to untreated control) in cholesterol fed-male rats at 68 mg/kg/day; how it was run: as §1
# Rattus norvegicus [23] = test: Effect on change in body weight gain (relative to untreated control) in cholesterol fed-male rats at 68 mg/kg/day; how it was run: as §2
# Rattus norvegicus [24] = test: Effect on level of triglyceride in (relative to untreated control) in cholesterol fed-male rats at 68 mg/kg/day; how it was run: as §5
# Rattus norvegicus [25] = test: Effect on level of apolipoprotein (Apo) AI (relative to untreated control) in cholesterol fed-male rats at 68 mg/kg/day; how it was run: as §3
# Rattus norvegicus [26] = test: Effect on level of high density lipoprotein cholesterol (relative to untreated control) in cholesterol fed-male rats at 51 mg/kg/day; how it was run: as §4
# Rattus norvegicus [27] = test: Effect on change in body weight gain (relative to untreated control) in cholesterol fed-male rats at 51 mg/kg/day; how it was run: as §2
# Rattus norvegicus [28] = test: Effect on level of total cholesterol (relative to untreated control) in cholesterol fed-male rats at 51 mg/kg/day; how it was run: as §1
# Rattus norvegicus [29] = test: Effect on level of triglyceride in (relative to untreated control) in cholesterol fed-male rats at 51 mg/kg/day; how it was run: as §5
# Rattus norvegicus [30] = test: Effect on level of apolipoprotein (Apo) AI (relative to untreated control) in cholesterol fed-male rats at 51 mg/kg/day; how it was run: as §3
# Rattus norvegicus [31] = test: Effect on level of high density lipoprotein cholesterol (relative to untreated control) in cholesterol fed-male rats at 63 mg/kg/day; how it was run: as §1
# Rattus norvegicus [32] = test: Effect on change in body weight gain (relative to untreated control) in cholesterol fed-male rats at 63 mg/kg/day; how it was run: as §2
# Rattus norvegicus [33] = test: Effect on level of total cholesterol (relative to untreated control) in cholesterol fed-male rats at 63 mg/kg/day; how it was run: as §1
# Rattus norvegicus [34] = test: Effect on level of triglyceride in (relative to untreated control) in cholesterol fed-male rats at 63 mg/kg/day; how it was run: as §5
# Rattus norvegicus [35] = test: Effect on level of apolipoprotein (Apo) AI (relative to untreated control) in cholesterol fed-male rats at 63 mg/kg/day; how it was run: as §3
# Rattus norvegicus [36] = test: Effect on level of apolipoprotein (Apo) AI (relative to untreated control) in cholesterol fed-male rats at 36 mg/kg/day; how it was run: as §3
# Rattus norvegicus [37] = test: Effect on level of high density lipoprotein cholesterol (relative to untreated control) in cholesterol fed-male rats at 36 mg/kg/day; how it was run: as §4
# Rattus norvegicus [38] = test: Effect on change in body weight gain (relative to untreated control) in cholesterol fed-male rats at 36 mg/kg/day; how it was run: as §2
# Rattus norvegicus [39] = test: Effect on level of total cholesterol (relative to untreated control) in cholesterol fed-male rats at 36 mg/kg/day; how it was run: as §1
# Rattus norvegicus [40] = test: Effect on level of triglyceride in (relative to untreated control) in cholesterol fed-male rats at 36 mg/kg/day; how it was run: as §5
# Rattus norvegicus [41] = test: Effect on level of high density lipoprotein cholesterol (relative to untreated control) in cholesterol fed-male rats at 42 mg/kg/day; how it was run: as §4
# Rattus norvegicus [42] = test: Effect on change in body weight gain (relative to untreated control) in cholesterol fed-male rats at 42 mg/kg/day; how it was run: as §2
# Rattus norvegicus [43] = test: Effect on level of total cholesterol (relative to untreated control) in cholesterol fed-male rats at 42 mg/kg/day; how it was run: as §1
# Rattus norvegicus [44] = test: Effect on level of triglyceride in (relative to untreated control) in cholesterol fed-male rats at 42 mg/kg/day; how it was run: as §5
# Rattus norvegicus [45] = test: Effect on level of apolipoprotein (Apo) AI (relative to untreated control) in cholesterol fed-male rats at 42 mg/kg/day; how it was run: as §3
compound,measurement,setting,value
COc1ccc(Cl)cc1/N=C(\S)NCCO,Activity,Rattus norvegicus [1],106%
same,Activity,Rattus norvegicus [2],66%
same,Activity,Rattus norvegicus [3],-38%
same,Activity,Rattus norvegicus [4],30%
same,Activity,Rattus norvegicus [5],-27%
OCC/N=C(\S)Nc1cc(Cl)cc(Cl)c1,Activity,Rattus norvegicus [6],50%
same,Activity,Rattus norvegicus [7],-90%
same,Activity,Rattus norvegicus [8],-35%
same,Activity,Rattus norvegicus [9],48%
same,Activity,Rattus norvegicus [10],9%
Cc1ccc(C)c(OCCCC(C)(C)C(=O)O)c1 [GEMFIBROZIL],Activity,Rattus norvegicus [11],104%
same,Activity,Rattus norvegicus [12],2%
same,Activity,Rattus norvegicus [13],-23%
same,Activity,Rattus norvegicus [14],54%
same,Activity,Rattus norvegicus [15],-29%
Cc1ccc(N/C(S)=N/CCO)cc1Cl,Activity,Rattus norvegicus [16],72%
same,Activity,Rattus norvegicus [17],-77%
same,Activity,Rattus norvegicus [18],15%
same,Activity,Rattus norvegicus [19],-15%
same,Activity,Rattus norvegicus [20],-5%
OCC/N=C(\S)Nc1cc(Cl)ccc1Cl,Activity,Rattus norvegicus [21],71%
same,Activity,Rattus norvegicus [22],21%
same,Activity,Rattus norvegicus [23],-66%
same,Activity,Rattus norvegicus [24],-13%
same,Activity,Rattus norvegicus [25],36%
Cc1ccccc1/N=C(\S)NCCO,Activity,Rattus norvegicus [26],3%
same,Activity,Rattus norvegicus [27],-138%
same,Activity,Rattus norvegicus [28],66%
same,Activity,Rattus norvegicus [29],-51%
same,Activity,Rattus norvegicus [30],-18%
OCC/N=C(\S)Nc1cccc(C(F)(F)F)c1,Activity,Rattus norvegicus [21],66%
same,Activity,Rattus norvegicus [22],44%
same,Activity,Rattus norvegicus [23],-76%
same,Activity,Rattus norvegicus [24],-15%
same,Activity,Rattus norvegicus [25],36%
Cc1ccc(C)c(N/C(S)=N/CCO)c1,Activity,Rattus norvegicus [31],62%
same,Activity,Rattus norvegicus [32],-117%
same,Activity,Rattus norvegicus [33],32%
same,Activity,Rattus norvegicus [34],-32%
same,Activity,Rattus norvegicus [35],0%
Cc1ccc(Cl)cc1/N=C(\S)NCCS,Activity,Rattus norvegicus [36],10%
same,Activity,Rattus norvegicus [37],25%
same,Activity,Rattus norvegicus [38],-20%
same,Activity,Rattus norvegicus [39],8%
same,Activity,Rattus norvegicus [40],-3%
Cc1cc(Cl)ccc1/N=C(\S)NCCO,Activity,Rattus norvegicus [41],53%
same,Activity,Rattus norvegicus [42],-229%
same,Activity,Rattus norvegicus [43],17%
same,Activity,Rattus norvegicus [44],-8%
same,Activity,Rattus norvegicus [45],18%
